Compound activity from PubChem BioAssay.
SENP8 block-1: inhibitors of human SENP8 protease. 330,000 tested, 1.2% active. Q96LD8. purified SENP8, Z-RLRGG-aminoluciferin cleavage, luminescence. inhibition, % at 10 µM; in the data active means inhibition above about 50%
SENP7 block: blocks the human protease SENP7. Q9BQF6. recombinant SENP7, Z-RLRGG-aminoluciferin luminescence, 40 min. inhibition, % at 5 µM. 330,000 tested, 1.5% active. AID 434973;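 active means inhibition above about 50% at the single test dose, limit read from the data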;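 further: plate controls were DMSO with enzyme for no effect and no enzyme buffer wells for full effect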
SENP6 block: inhibitors of human SENP6 protease; Q9GZR1; Recombinant SENP6 catalytic domain, aminoluciferin luminescence; inhibition, % at 10 µM; 330,000 tested, 1.8% active;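 active means inhibition above about 50% at the single tested dose, limit read from the data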;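 further: plate controls were DMSO wells with enzyme for no effect and DMSO wells lacking enzyme for full effect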
Target sequence (Q9GZR1 628-1112 limits assumed): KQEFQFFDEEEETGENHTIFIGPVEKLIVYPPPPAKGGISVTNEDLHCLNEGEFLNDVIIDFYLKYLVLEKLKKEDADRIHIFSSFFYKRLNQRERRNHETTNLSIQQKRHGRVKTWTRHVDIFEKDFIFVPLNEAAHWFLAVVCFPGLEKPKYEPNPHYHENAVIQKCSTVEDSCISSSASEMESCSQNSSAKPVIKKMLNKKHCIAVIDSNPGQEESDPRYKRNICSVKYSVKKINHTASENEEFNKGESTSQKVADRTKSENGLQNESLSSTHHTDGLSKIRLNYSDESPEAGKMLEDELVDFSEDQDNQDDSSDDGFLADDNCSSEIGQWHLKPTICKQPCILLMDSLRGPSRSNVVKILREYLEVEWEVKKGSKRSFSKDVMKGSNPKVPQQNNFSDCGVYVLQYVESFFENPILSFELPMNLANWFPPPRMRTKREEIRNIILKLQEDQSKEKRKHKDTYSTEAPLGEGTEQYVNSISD
SENP8 block-2: inhibitors of human SENP8 protease; Q96LD8; recombinant SENP8, Nedd8 substrate fluorescence; inhibition, % at 20 µM; 360,000 tested, 0.64% active; in the data active means inhibition mostly above about 40%, no sharp cut-off; inactive means mostly below about 27%
UBC13 inh: human UBC13 polyubiquitination inhibition; 330,000 tested, 0.47% active; AID 485273; P61088; inhibition, % at 20 µM; UBC13 polyubiquitin chain formation, TR-FRET; in the data active means inhibition above about 45%, passing the limit was not always enough
Apaf1 inhib: human Apaf-1 inhibition. reconstituted apoptosome caspase-3 activity, DEVD-Rh110 fluorescence. 330,000 tested, 0.71% active. AID 489030. O14727. inhibition, % at 20 µM; active means inhibition of at least 40% at 20 µM;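 further: plate controls were DMSO wells for no effect and DEVD-CHO caspase inhibitor wells for full effect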
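Material: reconstituted apoptosome with Apaf-1, cytochrome c, caspase-9, procaspase-3, dATP / Buffer or medium: pH 7.5 Hepes buffer with CHAPS, BSA, DTT / Also added: cytochrome c with DEVD-Rh110 / Schedule: compound with Apaf-1, dATP, procaspase-3 30 min, then 50 min reaction, room temperature / Technique: rhodamine 110 fluorescence at Ex 480/Em 540 nm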
SENP8 conf: confirmation of human SENP8 protease inhibitors; 1,400 tested, 15% active; shares compounds with SENP8 block-2; AID 624319; purified SENP8, Nedd8-AMC/pro-Nedd8 cleavage fluorescence, 30 min; inhibition, % at 25 µM; in the data active means inhibition mostly above about 39%, no sharp cut-off; inactive means mostly below about 34%
Starred values were filed as active, the others as inactive; nt = no result given. Only some compounds are listed: those with a hit (about 3% of all), similar ones and a draw of the others.

SMILES	SENP8 block-1	SENP7 block	SENP6 block	SENP8 block-2	UBC13 inh	Apaf1 inhib	SENP8 conf
O=c1[nH]c(CN2CCCCC2)ccc1O	nt	nt	nt	68*	nt	nt	38*
COc1ccc(/C=N/Nc2nc(C)c([N+](=O)[O-])c(N(C)c3ccccc3)n2)cc1OC	5	2	-10	53*	-15	14	6
CC(=O)c1ccc(N(C(=O)c2csnn2)C(C(=O)NC(C)(C)C)c2cccs2)cc1 (centres undefined)	-17	-9	1	0	-6	8	nt
COCCNC(=O)c1[nH]c(C(F)(F)F)nc1-c1ccccc1	nt	nt	nt	34	nt	nt	nt
COC/C=C/C1=CC2=CC(=O)C(C)(OC(=O)c3cnc4ccccc4n3)C(=O)C2=CN1Cc1ccccc1 (centres undefined)	2	1	19	45*	-76	32	26
CCN(CC)c1ccc(C=Nc2ccc(N(C)C)cc2)c(O)c1	-13	6	17	52*	-75	44*	32
Cc1ccc(Cc2nc(-c3ccccn3)no2)cc1	-5	14	6	4	0	4	nt
CCn1c(/C=C/c2ccccc2Cl)nc2ccccc2c1=O	-13	-13	-16	6	-14	22	nt
Cc1cc(N2C(=O)Cc3ccccc3C2=O)ccc1C(C)C	23	26	47	78*	-4	23	35
COc1ccc(-c2cc(=O)[nH][nH]2)cc1	2	10	17	42*	-10	17	28
COc1ccc(NC2CS(=O)(=O)CC2NCc2ccccc2)cc1 (centres undefined)	-3	3	7	40*	1	1	15
Cn1cccc1CNC(=S)Nc1ccccc1Cl	-4	-8	-16	40*	22	-22	13
O=C(Cn1cc([N+](=O)[O-])cn1)Nc1ccc(Cn2cc(Br)cn2)cc1	-12	-6	-12	40*	-18	10	5
O=C(O)c1ccc(N/N=C/C=C/c2ccc([N+](=O)[O-])o2)cc1	-7	6	27	45*	-284	7	28
C#CCOCCOCCOCCNc1nc(N2CCN(C(=O)[C@H]([C@@H](C)CC)n3cc(CCC(=O)O)nn3)CC2)nc(N2CCN(C(=O)[C@H](CCCCN)n3cc(CCCC)nn3)CC2)n1	nt	nt	nt	9	nt	nt	nt
CC(C)CN(C(=O)CN1C(=O)C2CCCCC2C1=O)c1c(N)n(Cc2ccccc2)c(=O)[nH]c1=O (centres undefined)	4	-5	-4	-3	-6	-15	nt
CC(C)Oc1ccc(C(=O)OCC(=O)NCCNC(=O)COC(=O)c2ccc(OC(C)C)cc2)cc1	6	-2	-5	1	6	18	nt
CCN1CCN(c2ccc(NC(=O)c3ccc([N+](=O)[O-])o3)cc2Cl)CC1	nt	nt	nt	52*	nt	nt	20
CCOc1ccc(CC(=O)Nc2ccc(NC(=O)c3ccco3)cc2)cc1OCC	nt	nt	nt	18	nt	nt	nt
Cc1ccc(C)c(Nc2c([N+](=O)[O-])cc(C(=O)N3CC(=O)Nc4ccccc43)cc2[N+](=O)[O-])c1	-7	0	-6	60*	-47	22	20
CCNC(=S)NNC(=O)c1ccccc1Cl	1	5	-12	2	0	-9	nt
CCN(CC)S(=O)(=O)c1ccc(N2CCOCC2)c(NC(=O)C(=O)c2c(-c3ccccc3)cc3ccccn23)c1	3	6	7	75*	4	5	21
O=C(NN=Cc1c(O)ccc2ccccc12)C1CC1	nt	nt	nt	-5	nt	nt	nt
COC(=O)Cc1c(C)nc2nc(-c3ccc(Cl)cc3)[nH]n2c1=O	-5	2	27	-2	-6	7	nt
Cc1nn(-c2ccccc2)c(N2CCCC2)c1/C=N/Nc1ccc(S(=O)(=O)Nc2ccccc2)cc1[N+](=O)[O-]	2	3	4	64*	-53	-4	13
SMILES	SENP8 block-1	SENP7 block	SENP6 block	SENP8 block-2	UBC13 inh	Apaf1 inhib	SENP8 conf
CN1CCC[C@H]1CCNC(=O)c1c(-c2ccsc2)sc2ccccc12	0	-6	-7	-2	19	7	nt
O=C(NC(=S)Nc1cccc2c(O)cccc12)c1ccccc1[N+](=O)[O-]	35	6	48	47*	-3	32	15
C=CCNc1nc2c3ccccc3n(C(C)=O)c2s1	-2	2	1	51*	-24	5	34
Cc1nonc1CN(C)C(=O)CC1C(=O)NCCN1Cc1ccccc1C(F)(F)F (centres undefined)	7	2	-6	0	6	-2	nt
CC(=O)Nc1ccc(NC(=O)c2cc(=O)c3ccccc3o2)cc1	3	0	-6	10	0	-5	nt
COc1ccc(CCNC(=O)CCC(=O)N2CCN(S(=O)(=O)c3ccccc3)CC2)cc1OC	-10	-5	-16	48*	-2	-15	-5
O=C(Nc1ccc2c(c1)CCC2)C1CCN(c2c3c(nc4ncnn24)CCC3)CC1	-1	0	0	3	7	-3	nt
O=C(C1CCN(S(=O)(=O)c2cnc[nH]2)CC1)N1CCc2ccccc2C1	-1	0	-3	42*	4	5	34
CN(CC(=O)Nc1cc(Cl)cc(Cl)c1)Cc1cccs1	2	-2	-2	4	4	17	nt
CN1c2ccccc2SC2C(c3ccccc3)=NOC21 (centres undefined)	nt	nt	nt	14	nt	nt	nt
O=C1C(O)CCN1C1CCCCC1 (centres undefined)	nt	nt	nt	0	nt	nt	nt
CCC(C)NCCOc1ccc(C)cc1[N+](=O)[O-] (centres undefined)	nt	nt	nt	40*	nt	nt	22
CC(C)(C)n1nnnc1C1c2ccccc2C(=O)N1CCc1c[nH]c2ccccc12 (centres undefined)	nt	nt	nt	26	nt	nt	nt
O=C(NC(CSSCC(NC(=O)c1ccccc1)C(=O)O)C(=O)O)c1ccccc1 (centres undefined)	-12	9	-14	63*	-4	-3	11
Cc1ccc(-n2[nH]c(C)c(/C=N/Nc3ccc([N+](=O)[O-])cc3[N+](=O)[O-])c2=O)cc1C	9	5	-1	40*	-133	9	29
COc1ccc(/C=N/NS(=O)(=O)c2ccccc2)cc1OC(=O)c1ccc(C)cc1	-4	-3	-3	41*	-6	16	28
COc1cc(C(=O)Nc2nc3ccccc3[nH]2)ccc1OC(F)F	4	25	39	-24	-8	12	nt
CCOc1ccc(OCCCCN2CCCC2)cc1	3	4	-12	42*	2	3	11
